Usually Ki stands for a dissociation constant, usually derived from enzyme kinetics or from competition with a known ligand. In general, IC50 refers to the concentration that inhibits the measured activity by half. A high value points to weaker potency in that assay.

Assay [1] deals with Metallo-beta-lactamase type 2 (Aeromonas hydrophila, UniProt P26918). Nature of the assay: Inhibition of Aeromonas hydrophila cphA. In short, it runs like this: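 Purified CphA (0.2–0.8 nM) in 15 mM cacodylate pH 6.5 with 20 μg/mL BSA and no added Zn2+ (Zn2+ below 0.4 μM). Enzyme was preincubated with 100 μM inhibitor for 30 min at 37 C. Imipenem was then added and its hydrolysis followed by absorbance at 300 nm. Competitive Ki determined; SD below 10%.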
Metallo-beta-lactamase type 2, sequence (P26918 whole entry): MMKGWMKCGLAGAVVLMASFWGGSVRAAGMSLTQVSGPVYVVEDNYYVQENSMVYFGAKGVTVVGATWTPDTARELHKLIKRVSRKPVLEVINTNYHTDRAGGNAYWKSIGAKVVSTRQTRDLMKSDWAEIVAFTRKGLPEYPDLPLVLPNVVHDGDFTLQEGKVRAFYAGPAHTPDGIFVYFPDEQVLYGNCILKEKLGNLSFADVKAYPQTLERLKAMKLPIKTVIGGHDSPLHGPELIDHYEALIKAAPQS

Assay [2] can be described thus: Inhibition of VIM4 in presence of Zn+ chelator. In short, it runs like this: (§1)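 Purified VIM-4 (0.2–0.8 nM) in 10 mM HEPES pH 7.2 with 20 μg/mL BSA, run without added Zn2+ (Zn2+ below 0.4 μM) or with 50 μM ZnCl2 final. Enzyme was preincubated with 100 μM inhibitor for 30 min at 37 C. Nitrocefin hydrolysis followed at 482 nm. Ki determined; SD below 10%.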
For assay [3], the target named is T1, Beta-lactamase L1 (Stenotrophomonas maltophilia, UniProt P52700). Nature of the assay: Inhibition of Stenotrophomonas maltophilia beta lactamase L1 in absence of Zn+ chelator. In short, it runs like this:
(§2)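 Purified L1 (0.2–0.8 nM) in 20 mM HEPES pH 7.0 with 20 μg/mL BSA, run without added Zn2+ (Zn2+ below 0.4 μM) or with 50 μM ZnCl2 final. Enzyme was preincubated with 100 μM inhibitor for 30 min at 37 C. Imipenem hydrolysis followed at 300 nm. Ki determined; SD below 10%.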

Assay [4] has as its target T1, Beta-lactamase L1. Nature of the assay: Inhibition of Stenotrophomonas maltophilia beta lactamase L1 in presence of Zn+ chelator. An outline of the steps:
as §2

A short description of assay [5]: Inhibition of VIM4 in absence of Zn+ chelator. An outline of the steps:
as §1

The nature of assay [6]: Inhibition of Escherichia coli alkaline phosphatase.
For assay [7], the target named is Intestinal-type alkaline phosphatase (Bos taurus, UniProt P19111). Nature of the assay: Inhibition of bovine intestinal alkaline phosphatase.
Intestinal-type alkaline phosphatase, sequence (P19111 whole entry): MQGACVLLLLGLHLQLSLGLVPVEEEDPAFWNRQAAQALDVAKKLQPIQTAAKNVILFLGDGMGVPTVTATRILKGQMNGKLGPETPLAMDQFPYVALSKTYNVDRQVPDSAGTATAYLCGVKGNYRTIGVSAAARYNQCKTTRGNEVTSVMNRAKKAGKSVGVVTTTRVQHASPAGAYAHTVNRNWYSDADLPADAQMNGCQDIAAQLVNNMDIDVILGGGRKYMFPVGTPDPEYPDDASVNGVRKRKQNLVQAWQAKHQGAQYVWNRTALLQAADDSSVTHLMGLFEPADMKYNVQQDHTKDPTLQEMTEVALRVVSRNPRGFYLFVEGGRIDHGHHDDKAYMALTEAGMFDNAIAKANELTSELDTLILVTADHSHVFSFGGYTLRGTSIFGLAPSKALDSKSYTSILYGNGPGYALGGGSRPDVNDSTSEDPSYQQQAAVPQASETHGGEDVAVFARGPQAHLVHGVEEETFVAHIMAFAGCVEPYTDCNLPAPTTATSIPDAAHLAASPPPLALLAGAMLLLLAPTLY

T1 sequence (P52700 whole entry): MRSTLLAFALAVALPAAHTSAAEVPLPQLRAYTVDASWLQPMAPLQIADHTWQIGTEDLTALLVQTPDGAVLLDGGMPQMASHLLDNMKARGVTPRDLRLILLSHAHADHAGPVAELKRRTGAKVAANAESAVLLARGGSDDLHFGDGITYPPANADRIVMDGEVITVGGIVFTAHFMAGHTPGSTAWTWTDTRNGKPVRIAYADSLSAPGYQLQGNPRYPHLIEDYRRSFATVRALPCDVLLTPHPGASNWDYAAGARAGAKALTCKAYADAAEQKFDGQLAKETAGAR

In the case of `O=P(O)(O)C(S)c1ccccc1` (configuration not stated), the Ki in assay [1] is 11 µM; in assay [2], 3 µM; in assay [3] it was more than 100 µM; in assay [4] it was 32 µM; in assay [5], 2.5 µM.
For `O=P(O)(O)c1cc(F)ccc1S` the same measures were more than 40 µM, 13 µM, 40 µM, 4 µM and 2.5 µM.
For the compound `CC(C)OP(=O)(OC(C)C)c1ccccc1S`, the inhibition constant (Ki) in assay [1], in assay [2], in assay [3], in assay [4] and in assay [5] was more than 250 µM each time.
Consider `CCC(S)P(=O)(O)O` (configuration not stated), for which the Ki in assay [1] was 15 µM; in assay [2] it was 6 µM; in assay [3], more than 80 µM; in assay [4], more than 40 µM; in assay [5], 11 µM.
`O=P(O)(O)C(S)c1ccc(F)cc1` (configuration not stated): the inhibitory constant (Ki) is 1 µM in assay [1]; 11 µM in assay [2]; more than 20 µM in assay [3]; 18 µM in assay [4]; 16 µM in assay [5].
On to `O=P(O)(O)c1ccccc1S`, for which the Ki amounted to 7 µM in assay [1]; 4 µM in assay [2]; 0.21 µM in assay [7]; 9 µM in assay [3]; 12 µM in assay [4]; 2 µM in assay [5]. In assay [6], the IC50 was less than 10 µM.
For the compound `CC(C)OP(=O)(OC(C)C)c1ccccc1CS`, the Ki in assay [1] was 2 µM; in assay [2] it was 12 µM; in assay [3], 3 µM; in assay [4], 14 µM; in assay [5], 3 µM.
With `O=P(O)(O)c1ccccc1CS`, the Ki in assay [1] was 0.5 µM; in assay [2], more than 400 µM; in assay [3] it was 2 µM; in assay [4] it was more than 50 µM; in assay [5], 1 µM.
For `CCC(S)P(=O)(OC(C)C)OC(C)C` (configuration not stated) the same measures were 2 µM, more than 20 µM, more than 40 µM, more than 40 µM and more than 20 µM.
For `O=P(O)(O)C(S)c1ccc(Cl)cc1Cl` (configuration not stated), the inhibition constant Ki in assay [1] was found to be 5 µM; in assay [2] it was 4 µM; in assay [3] it was 0.4 µM; in assay [4], 0.4 µM; in assay [5], 1 µM.
As to `COc1ccccc1C(S)P(=O)(O)O` (configuration not stated), the inhibition constant (Ki) in assay [1] turned out to be 15 µM; in assay [2], 4 µM; in assay [3], 9 µM; in assay [4], 4 µM; in assay [5], 2 µM.
As for `O=P(O)(O)C(S)c1ccc(Br)cc1` (configuration not stated), the Ki in assay [1] was found to be 13 µM; in assay [2], 13.5 µM; in assay [3], 8.4 µM; in assay [4], 1.7 µM; in assay [5], 5.5 µM.
As to `O=P(O)(O)C(S)c1ccc(Cl)cc1` (configuration not stated), the Ki came to 24 µM in assay [1]; 10 µM in assay [2]; 3.8 µM in assay [3]; 0.7 µM in assay [4]; 6.7 µM in assay [5].
For `CC(C)OP(=O)(OC(C)C)C(S)c1ccccc1` (configuration not stated) [DIISOPROPYL MERCAPTO(PHENYL)METHYLPHOSPHONATE], the inhibition constant (Ki) in assay [1] is 0.25 µM; in assay [2] it was 8 µM; in assay [3] it was 20 µM; in assay [4] it was 16 µM; in assay [5] it was 3 µM.
